# Screening results deposited in PubChem by The Scripps Research Institute Molecular Screening Center.
# HIV Rev-RRE inh: HIV Rev-RRE protein-RNA interaction inhibition; P05866; Rev peptide-RRE RNA binding, FRET; inhibition, % at 8 µM; hit rate 0.79% among 97,000;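 active means inhibition above the screen-wide mean plus 3 SD, cut at about 35% in these data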;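 further: 0% = median DMSO wells and 100% = median Neomycin B control wells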
#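 Test system – labelled RRE RNA duplex and labelled Rev peptide · Signal – fluorescein-to-Cy5 FRET, 480 nm excitation · Evaluation – % inhibition of FRET ratio versus controls · Benchmarks – DMSO low control, neomycin B high control · Incubation – 5 min RNA-compound premix plus 15 min binding step, 25 °C · Medium – HEPES pH 7.5 salt buffer with EDTA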
# GALR2 ag: GALR2 (human) receptor agonism. O43603. GALR2-expressing cells, agonist activation read-out. activation, % (concentration not given with the values). hit rate 0.48% among 140,000. AID 803; in the data active means activation above about 5%, passing the limit was not always enough;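 further: 0% = vehicle buffer wells and 100% = reference agonist at full effect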
# Target sequence (O43603 whole entry, looked up): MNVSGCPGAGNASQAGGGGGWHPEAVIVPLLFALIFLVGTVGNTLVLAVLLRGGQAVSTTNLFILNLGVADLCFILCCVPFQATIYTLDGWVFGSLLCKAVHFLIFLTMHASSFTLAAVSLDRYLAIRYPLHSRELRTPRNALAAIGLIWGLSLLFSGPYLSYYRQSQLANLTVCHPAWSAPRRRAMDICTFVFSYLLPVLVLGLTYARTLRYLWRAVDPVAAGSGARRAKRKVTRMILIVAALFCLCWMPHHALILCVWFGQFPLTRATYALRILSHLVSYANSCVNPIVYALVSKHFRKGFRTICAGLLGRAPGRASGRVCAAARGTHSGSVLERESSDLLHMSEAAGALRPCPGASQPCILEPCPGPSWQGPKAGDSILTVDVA
# S1P2 antag: S1P2 (human) receptor antagonism | inhibition, % at 5 µM | cell-based S1P2 antagonist assay, inhibition at 5 uM | O95136 | hit rate 0.21% among 97,000; in the data active means inhibition above about 45%;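 further: CRE beta-lactamase reporter cells expressing human S1P2 stimulated with S1P; 0% = agonist at EC80 alone and 100% = agonist plus reference antagonist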
# Target sequence (O95136 whole entry, looked up): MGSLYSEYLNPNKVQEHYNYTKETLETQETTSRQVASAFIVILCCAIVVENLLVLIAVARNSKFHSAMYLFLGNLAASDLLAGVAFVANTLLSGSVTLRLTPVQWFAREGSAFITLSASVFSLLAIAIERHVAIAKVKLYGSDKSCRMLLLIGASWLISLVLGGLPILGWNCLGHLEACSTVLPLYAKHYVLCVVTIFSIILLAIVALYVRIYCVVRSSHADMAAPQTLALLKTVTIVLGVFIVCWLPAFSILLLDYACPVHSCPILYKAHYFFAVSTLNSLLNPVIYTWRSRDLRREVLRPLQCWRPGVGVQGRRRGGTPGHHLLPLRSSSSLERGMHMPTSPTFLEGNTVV
# GALR2 antag: antagonists of human galanin receptor 2 (GALR2); hit rate 0.39% among 140,000; O43603; inhibition, % at 4 µM; GALR2-expressing cells, antagonist mode; in the data active means inhibition above about 27%;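 further: cells stimulated with galanin 1-16 at roughly its EC80; 0% = agonist challenge control and 100% = basal control without agonist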
# EphB4 antag: blocks human EphB4 binding to ephrin-B2 | P54760 | EphB4 LBD / TNYL-RAW-Alexa532 peptide, fluorescence polarization | inhibition, % at 7 µM | hit rate 0.15% among 97,000 | AID 720;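 active means inhibition above the screen-wide mean inhibition plus 3 SD, cut at about 15% in these data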;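 further: 0% = DMSO wells and 100% = excess unlabeled TNYL-RAW peptide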
# S1P2 ag: activates the human S1P2 receptor; S1P2-expressing cell line, agonist reporter read-out; activation, % at 4.5 µM; hit rate 0.46% among 97,000; AID 729; in the data active means activation above about 16%;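 further: 0% = vehicle low control and 100% = maximal reference agonist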
# GALR2 ag confirm: GALR2 (human) agonism confirmed. shares compounds with GALR2 ag. GALR2-expressing cells, agonist activation. activation, % at 5.6 µM. hit rate 10% among 460. AID 864; in the data active means activation above about 8.4%;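 further: 0% = buffer-only vehicle wells and 100% = full reference agonist response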
# BLA act counter: activates beta-lactamase reporter in GALR2 agonist counterscreen. CHO NFAT-bla reporter, beta-lactamase FRET activation. hit rate 10% among 460. shares compounds with GALR2 ag. AID 865. activation, % at 5.6 µM;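 active means activation above the screen-wide mean activation plus 3 SD, cut at about 8% in these data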;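 further: 0% = DMSO with PBS wells and 100% = thapsigargin positive control wells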
# * = called active by the depositor; . = no result shown; [ ] = dose if it differs, or a comment. The list is not random: actives were taken first. Their share in the collection is about 1.8%.
SMILES,HIV Rev-RRE inh,GALR2 ag,S1P2 antag,GALR2 antag,EphB4 antag,S1P2 ag,GALR2 ag confirm,BLA act counter
COc1ccc(C2=NOC(C(=O)Nc3cc(Br)ccc3O)C2)cc1OC (centres undefined),-4.7,20.8*,-10.7,-3.3,-5.9,-3.7,0.0,-2.4
O=C(Cc1sc(-c2ccccc2Cl)nc1-c1ccccc1)Nc1ccccc1,17.0,26.0*,6.3,-7.8,6.7,-5.9,2.6,4.7
CCOC(=O)/C(=C\Nc1ccccc1C(F)(F)F)Sc1ncc(C(F)(F)F)cc1Cl,18.5,10.4,-10.7,-8.4,9.7,-3.1,-1.1,-3.0
Nc1c(C(=O)NCCN2CCOCC2)c2nc3ccccc3nc2n1-c1ccccc1,10.2,2.1,-3.9,0.7,-6.1,-0.3,.,.
Cc1ccc(S(=O)(=O)NC(=O)NCc2ccc3c(c2)OCO3)cc1,8.0,152.3*,16.4,-1.6,7.4,-4.6,-0.4,-2.0
CC(C)N1C(=O)/C(=C\c2nc3ccccc3c(=O)n2-c2ccccc2)c2ccccc21,.,40.9*,.,-14.3,.,.,0.9,1.8
CC(=O)NC1=C(N(C)C2CCS(=O)(=O)C2)C(=O)c2ccccc2C1=O (centres undefined),.,35.5*,.,0.0,.,.,-1.1,-1.6
CCOC(=O)/C(=N\Nc1ccc(Cl)cc1)c1csc(Nc2ccccc2)n1,3.1,-0.5,-19.9,-4.3,-2.8,-0.1,.,.
O=C(NCCN1CCOCC1)c1cc2c(=O)n3ccccc3nc2n1Cc1ccccc1,10.5,1.3,-1.8,8.7,0.3,-1.7,.,.
Cc1ccc(-c2c3c(=O)n(C)c(=O)n(C)c3cn2Cc2ccccc2)cc1,9.5,71.0*,-12.0,-8.6,6.1,-5.0,-0.2,0.4
N#CC1(C#N)[C@@H](C(=O)C23CC4CC(CC(C4)C2)C3)C12CCOCC2,.,-0.8,.,2.6,.,.,.,.
Cc1ccccc1Cn1ccc(=NCc2ccccc2)cc1,.,0.0,.,1.7,.,.,.,.
N#Cc1c(NC(=S)NC(=O)c2ccccc2)sc2c1CCN(CCc1ccccc1)C2,.,-0.4,.,5.3,.,.,.,.
Cc1cc(C)cc(NC(=O)C2CCCN2/C=C/C(=O)C(F)(F)F)c1 (centres undefined),.,-1.5,.,-14.9,.,.,.,.
CC(=O)c1ccc(OCCCC(=O)OCC(=O)N2CCN(c3ccccc3)CC2)cc1,9.7,68.0*,-3.7,12.5,-0.4,-7.1,-1.0,-1.9
CCC(CC)C(=O)NCCc1ccc(S(N)(=O)=O)cc1,2.3,10.1,2.0,1.6,-1.0,-4.1,-0.3,-0.9
Cn1c(=O)oc2cc(S(=O)(=O)N3CCCC(C(=O)Nc4ccccn4)C3)ccc21 (centres undefined),3.2,16.9*,-1.7,6.9,1.7,-5.1,-0.3,-2.1
Cc1cc(OCCCCNC(C)C)cc(C(C)C)c1,.,0.4,.,-6.9,.,.,.,.
CN1CCN(NC(=O)c2ccc(Br)c(S(=O)(=O)N3CCOCC3)c2)CC1,.,-2.4,.,3.4,.,.,.,.
Cc1cc2c(c(=O)n1Cc1cccnc1)C(c1ccccc1)C(C#N)=C(N)O2 (centres undefined),7.8,-1.9,12.8,-6.8,2.4,-2.1,.,.
CC1=CC(=C2C(=O)c3ccccc3C2=O)C=C(C)O1,-0.8,1.0,0.1,2.0,6.6,-6.2,.,.
CC1(C)CC(=O)C2=C(C1)Nc1ncnn1C2c1ccccn1 (centres undefined),6.0,23.1*,-1.3,11.4,1.8,-6.8,-0.9,-2.0
CCOc1ccc(-c2nnc(NC3=NCCCCC3)o2)cc1,8.1,16.6*,-5.7,0.2,-0.4,-5.3,-1.0,-1.7
CCOC(=O)C1=CN(C)C=C(C(=O)OCC)C1c1ccsc1,2.4,9.8,2.7,-1.2,-2.3,12.0,1.6,5.1
O=C(Cn1cc(Cl)ccc1=O)c1ccc(Cl)cc1,.,-1.2,.,7.3,.,.,.,.
SMILES,HIV Rev-RRE inh,GALR2 ag,S1P2 antag,GALR2 antag,EphB4 antag,S1P2 ag,GALR2 ag confirm,BLA act counter
CCOC(=O)/C(=N/Nc1ccccc1)c1csc(Nc2ccccc2)n1,1.6,55.9*,-27.2,-11.1,5.0,-4.4,-0.8,-1.5
CC(=O)N/C(=C\c1ccccc1)C(=O)OCC(=O)N(C)C1CCCCC1,.,-1.5,.,-16.6,.,.,.,.
COC(=O)Cn1c(=NC(=O)c2nc3ccccc3s2)sc2cc(S(C)(=O)=O)ccc21,.,38.8*,.,-16.4,.,.,-0.2,1.7
CCC(C)N1CC(O)=C(c2nc3ccccc3[nH]2)C1=N (centres undefined),4.2,-0.3,10.1,1.5,0.2,0.0,.,.
CC(C)(C)C(=O)NC(=S)NNC(=O)c1sc2ccccc2c1Cl,.,100.8*,.,-5.5,.,.,65.5*,107.6*
N#Cc1cc2c(=O)n3ccccc3nc2n(CCCN2CCOCC2)c1=O,.,8.6*,.,1.6,.,.,2.6,8.2*
O=C(Nc1ccc(Br)cc1)c1ccc(N2C(=O)C3CC=C(Cl)CC3C2=O)cc1 (centres undefined),17.2,12.3*,20.8,9.3,-8.9,-1.4,0.5,-4.0
COc1ccc(C(=O)CSc2nnc(C3CC3)n2N)cc1,2.3,21.4*,-5.5,-2.9,2.4,-3.1,-1.0,-1.6
Cc1cc(=O)[nH]c(-n2nc(C)c(Oc3ccccc3O)c2C)n1,2.7,32.2*,20.0,-30.5,-2.1,-1.1,27.4*,59.8*
CCOC(=O)/C(C#N)=C/c1ccc(OC)c(OC)c1,5.9,16.1*,-39.4,-19.6,-4.4,-2.1,-1.1,-2.5
Fc1ccc(-c2csc(/C=C/c3ccc4c(c3)OCO4)n2)cc1,.,-1.5,.,6.8,.,.,.,.
Cc1nc(-n2[nH]c3c(c2=O)CCCC3)[nH]c(=O)c1Cc1ccccc1,86.5*[fluorescence artefact?],8.6,13.3,-1.1,-2.8,-4.5,4.9,29.3*
CCCC(=O)Nc1nc(C)c(-c2csc(Nc3ccccc3OC)n2)s1,1.8,0.8,6.2,-21.2,6.8,-4.1,.,.
O=C(Nc1ccc(F)cc1)c1ccccc1S(=O)(=O)c1ccccc1[N+](=O)[O-],.,-0.5,.,-19.9,.,.,.,.
Cc1[nH]nc(N=CC2=C(O)CC(C)(C)CC2=O)c1-c1ccccc1,6.9,14.0*,0.5,2.2,7.0,-5.2,-0.9,-2.9
COC(=O)c1cn(NC(=O)/C=C/c2ccc(OC)c(OC)c2)c(=O)c2ccccc12,.,-2.8,.,7.8,.,.,.,.
CCNC(=S)N(Cc1ccc2c(c1)OCO2)C1CC(=O)N(c2ccc(F)cc2)C1=O (centres undefined),8.8,10.6,-1.9,1.0,0.4,-6.8,-0.5,-2.1
CCOc1ccc(NC(=S)NC(=O)c2c(Cl)c(C)nn2C)c([N+](=O)[O-])c1,.,8.6*,.,3.1,.,.,1.3,2.1
Cc1cc(C(=O)CN2C(=O)c3cccc(N)c3C2=O)c(C)n1Cc1cccs1,7.8,8.3,0.1,20.5,7.7,9.1,1.4,1.7
CC(=O)Nc1c(C)ccc(CNC(=O)COc2cc(C)ccc2C)c1C,.,-2.1,.,7.2,.,.,.,.
COc1ccc(OC)c(-c2nc3cc4ccccc4cc3nc2-c2ccccc2)c1,.,-0.1,.,-0.9,.,.,.,.
O=C(COC(=O)c1cc(Cl)ccc1Cl)NCCN1C(=O)CSC1=O,.,12.2*,.,19.2,.,.,-0.7,-2.5
